# Compound activity as filed in PubChem BioAssay.
# MBD2 DNA inh – inhibitors of MBD2 binding to methylated DNA, primary screen, biochemical, TR-FRET, DNA-binding domain, human | Methyl-CpG-binding domain protein 2 (Homo sapiens), Q9UBB5 | MBD2 binding to methylated oligonucleotide | inhibition, % at 4.4 µM | 370,000 tested, 0.31% active; in the data active = inhibition above about 13%
# LEDGF integ inh – blockers of LEDGF/p75-dependent integrase strand transfer – biochemical, TR-FRET, high throughput, primary screen; AID 743269, 2014; HIV-1 integrase (with human LEDGF/p75); TR-FRET IN-LEDGF/p75 DNA integration, Eu/Cy5; 370,000 tested, 0.64% active; inhibition, % at 3.7 µM;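 active = inhibition above the screen-wide mean plus 3 SD, cut at about 13% in these data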;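 also: signal is the Cy5 over europium emission ratio at 671 and 618 nm; 0% = plate median of compound wells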
# UHRF1 MBD2 ctr – UHRF1 methylated DNA binding inhibitors, primary screen, counter-screen for MBD2 inhibitor project, biochemical, TR-FRET, human UHRF1, single concentration. E3 ubiquitin-protein ligase UHRF1 (Homo sapiens), Q96T88. UHRF1 binding to methylated oligo. inhibition, % at 4.4 µM. 370,000 tested, 0.75% active. AID 687016, 2013; in the data active = inhibition above about 21%;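 also: UHRF1 SRA domain binding a hemimethylated CpG hairpin DNA probe; 0% = median of test compound wells and 100% = reference inhibitor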
# Target sequence (Q96T88 whole entry, looked up, the tested form may be a part): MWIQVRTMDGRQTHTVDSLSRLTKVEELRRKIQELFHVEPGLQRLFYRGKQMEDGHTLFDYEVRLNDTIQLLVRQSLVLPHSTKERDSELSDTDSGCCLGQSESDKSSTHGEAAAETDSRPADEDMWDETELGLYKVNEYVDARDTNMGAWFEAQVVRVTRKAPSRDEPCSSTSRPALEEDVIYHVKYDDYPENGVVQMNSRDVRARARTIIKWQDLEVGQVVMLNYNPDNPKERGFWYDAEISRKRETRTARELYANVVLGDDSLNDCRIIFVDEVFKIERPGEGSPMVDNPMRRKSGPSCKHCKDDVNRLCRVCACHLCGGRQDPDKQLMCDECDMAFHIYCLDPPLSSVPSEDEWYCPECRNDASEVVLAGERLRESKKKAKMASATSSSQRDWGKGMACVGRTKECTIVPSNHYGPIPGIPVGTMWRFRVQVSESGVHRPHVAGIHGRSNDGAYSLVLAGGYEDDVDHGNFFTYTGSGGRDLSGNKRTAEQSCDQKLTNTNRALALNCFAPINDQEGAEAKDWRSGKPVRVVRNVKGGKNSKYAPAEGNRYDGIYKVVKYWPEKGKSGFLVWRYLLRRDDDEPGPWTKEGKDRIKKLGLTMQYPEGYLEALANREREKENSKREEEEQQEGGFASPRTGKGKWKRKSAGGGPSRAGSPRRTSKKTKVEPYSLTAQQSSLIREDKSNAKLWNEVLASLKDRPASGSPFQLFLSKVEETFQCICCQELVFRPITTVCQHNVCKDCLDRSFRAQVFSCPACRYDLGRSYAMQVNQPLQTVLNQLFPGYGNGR
# TDP2 absorb – human TDP2 enzyme inhibitors, primary screen, biochemical, epi absorbance, recombinant enzyme. 370,000 tested, 0.34% active. AID 720702, 2013. inhibition, % at 12.8 µM. T5PNP hydrolysis, p-nitrophenol absorbance 415 nm;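 active = inhibition above the mean of all tested compounds plus 3 SD, set per campaign, cut at about 25% in these data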;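 also: 0% = DMSO with enzyme and 100% = buffer with substrate but no TDP2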
#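 Read-out basis: percent inhibition. System: recombinant human TDP2. Buffer or medium: Mg2+-containing Tris-HCl buffer, pH 7.5. Repeats: single replicate. Timing: reaction 2 h, 37 °C. Benchmarks: high control without enzyme, low control DMSO plus TDP2. Probe or stimulus: 5 mM T5PNP. Doses: 12.8 µM only. Measured by: epi absorbance of p-nitrophenol freed from T5PNP by hydrolysis.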
# IN multimer act – HIV-1 IN multimer formation enhancers, counter-screen for LEDGF/p75 integration inhibitor project, biochemical, TR-FRET | shares compounds with LEDGF integ inh | TR-FRET HIV-1 integrase multimerization | activation, % at 7.7 µM | 2,000 tested, 17% active | AID 1053131, 2014; in the data active = activation above about 8.9%
# TRFRET interf – TR-FRET optical interference artefacts, confirmation, artefact control for LEDGF/p75-dependent integration inhibitor project, biochemical, HIV-1 IN multimerization; 2,000 tested, under 10 active; shares compounds with LEDGF integ inh; TR-FRET optical interference counterscreen; inhibition, % at 7.7 µM;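 active = inhibition above the mean over all tested compounds plus 3 SD, which no compound reached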;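 also: 0% = integrase with antibodies and DMSO and 100% = antibodies without integrase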
# IN-LEDGF confirm – inhibitors of HIV-1 IN-LEDGF/p75 DNA integration, confirmation, biochemical, TR-FRET. inhibition, % at 3.7 µM. TR-FRET LEDGF/p75-dependent HIV-1 integration. 2,000 tested, 36% active. shares compounds with LEDGF integ inh; in the data active = inhibition above about 14%
# * marks the source's active call; other numbers are inactive results; . = not tested or not shown. Shown are actives, neighbours in structure and some others; about 1.6% of the full set was active somewhere.
SMILES,MBD2 DNA inh,LEDGF integ inh,UHRF1 MBD2 ctr,TDP2 absorb,IN multimer act,TRFRET interf,IN-LEDGF confirm
CCNC(=O)COC(=O)/C=C/c1cccc([N+](=O)[O-])c1,-3,-2,-2,9,.,.,.
COc1ccc(-c2ccc(C(=O)Nc3cccc(NS(C)(=O)=O)c3)c3occc23)c(C)c1,3,16*,0,3,5,-17,-1
CCCCN(C(=S)NC(=O)c1ccccc1)c1c(N)n(Cc2ccccc2)c(=O)[nH]c1=O,1,-1,3,3,.,.,.
Cc1ccc(-c2csc(NS(=O)(=O)c3cccc(F)c3)n2)o1,3,16*,11,-3,9.0*,-45,15*
CCN(CCO)Cc1csc2c(Br)cccc12,5,-3,5,-5,.,.,.
CCOC(=O)c1cnc2ccc(C)cc2c1NCCN1CCOCC1,-4,44*,3,-27,1,-4,1
COc1ccc(S(=O)(=O)N2CCC[C@H]2C(=O)N2CCC[C@H]2C(=O)N[C@H](C)c2ccccc2)cc1C,-10,3,-2,-8,.,.,.
O=C1C(C=NCCN2CCOCC2)=C(O)c2ccccc21,4,-2,3,12,.,.,.
O=C(CSc1nc2ccccc2o1)N/N=C/c1ccccc1,3,2,1,-9,.,.,.
COc1ccccc1OCCCn1c(=O)oc2ccc(C)cc21,-6,-1,-2,1,.,.,.
COc1ccc(OC)c2sc(N3CCN(c4ccccc4)CC3)nc12,3,0,3,-12,.,.,.
O=C(c1ccccc1)N1CCN(S(=O)(=O)c2ccccc2)CC1,4,44*,-2,15,0,-2,-4
O=C1CC(SC(=S)C2CCCC2=O)C(=O)N1 (stereo not given),17*,24*,54*,15,7,-37,22*
C[C@@H]1CN([C@H](C)CO)C(=O)CCCn2cc(nn2)CO[C@H]1CN(C)S(=O)(=O)c1ccc(F)cc1,-1,-2,0,8,.,.,.
O=C1NC2(CCCCCC2)C(=O)N1Cc1ccccc1Cl,6,28*,2,1,-1,3,-7
Oc1c(CN2CCOCC2)cc(CN2CCOCC2)c(O)c1CN1CCOCC1,-2,20*,-5,-2,2,-8,-2
CCCCN1C(=O)/C(=C2\SC(N3CCCCC3)=NC2=O)c2ccccc21,1,2,0,-5,.,.,.
COc1ccccc1OCC(=O)N/N=C/C=C/c1ccc([N+](=O)[O-])o1,9,38*,35*,-17,11*,-57,46*
Oc1ccc(-c2ccccc2F)c2cccnc12,-2,6,-4,8,.,.,.
O=Cc1coc2ccc3ccccc3c2c1=O,0,16*,2,-3,0,0,54*
